Assay results from ChEMBL document CHEMBL3616432, “(+)-Dehydroabietylamine derivatives target triple-negative breast cancer” (Eur J Med Chem, 2015).
Active and inactive are the calls of the source. The calls are words filed in the database; no cut-off is given here.

What was measured:
MDA-MB-231 [1] = assay: Antiproliferative activity against human triple-negative MDA-MB-231 cells at >52.3 uM after 72 hrs by CellTiter-Glo assay; assay type: functional, cell-based
MCF7 [2] = assay: Antiproliferative activity against human ER-positive MCF7 cells at 52 to 65 uM after 72 hrs by CellTiter-Glo assay; assay type: functional, cell-based
HEK293 [3] = assay: Cytotoxicity against HEK293 cells at 52 to 65 uM after 72 hrs by CellTiter-Glo assay; assay type: cell-based; conditions: human, hek293, 72 h
Homo sapiens [4] = organism: Homo sapiens; assay: Antiproliferative activity against human ER-positive MA11 cells at 52 to 65 uM after 72 hrs by CellTiter-Glo assay; assay type: functional
MDA-MB-231 [5] = assay: Antiproliferative activity against human triple-negative MDA-MB-231 cells at 52 to 65 uM after 72 hrs by CellTiter-Glo assay; assay type: functional, cell-based
HepG2 [6] = assay: Cytotoxicity against human HepG2 cells at 52 to 65 uM after 72 hrs by CellTiter-Glo assay; assay type: cell-based; conditions: hepg2, 72 h
MDA-MB-231 [7] = assay: Induction of apoptosis in human triple-negative MDA-MB-231 cells assessed as early apoptotic cells after 12 hrs by Annexin V-FITC/propidium iodide staining-based flow cytometry (reference value: 3.1%); assay type: functional
MDA-MB-231 [8] = assay: Cell cycle arrest in human triple-negative MDA-MB-231 cells assessed as accumulation at G2/M phase at 30.0 uM after 12 hrs by propidium iodide staining-based flow cytometry (reference value: 20.40%); assay type: functional
MDA-MB-231 [9] = assay: Induction of DNA fragmentation in human triple-negative MDA-MB-231 cells at 30 uM by propidium iodide staining-based flow cytometry; assay type: functional, cell-based
MDA-MB-231 [10] = assay: Induction of apoptosis in human triple-negative MDA-MB-231 cells assessed as late apoptotic cells after 12 hrs by Annexin V-FITC/propidium iodide staining-based flow cytometry (reference value: 3.7%); assay type: functional
MDA-MB-231 [11] = assay: Antiproliferative activity against human triple-negative MDA-MB-231 cells at 35 uM after 72 hrs by CellTiter-Glo assay; assay type: functional, cell-based
MDA-MB-231 [12] = assay: Induction of apoptosis in human triple-negative MDA-MB-231 cells assessed as decrease in caspase-7 level after 6 to 12 hrs by western blot analysis; assay type: functional, cell-based
MDA-MB-231 [13] = assay: Induction of apoptosis in human triple-negative MDA-MB-231 cells assessed as increase in cleaved caspase-9 level after 6 to 12 hrs by western blot analysis; assay type: functional, cell-based
Homo sapiens [14] = organism: Homo sapiens; assay: Antiproliferative activity against human ER-positive MA11 cells at 48 uM after 72 hrs by CellTiter-Glo assay; assay type: functional
MCF7 [15] = assay: Antiproliferative activity against human ER-positive MCF7 cells at 48 uM after 72 hrs by CellTiter-Glo assay; assay type: functional, cell-based
MDA-MB-231 [16] = assay: Induction of apoptosis in human triple-negative MDA-MB-231 cells assessed as increase in cleaved caspase-3 level after 6 to 12 hrs by western blot analysis; assay type: functional, cell-based
MDA-MB-231 [17] = assay: Induction of apoptosis in human triple-negative MDA-MB-231 cells assessed as increase in cleaved caspase-8 level after 6 to 12 hrs by western blot analysis; assay type: functional, cell-based
MDA-MB-231 [18] = assay: Induction of apoptosis in human triple-negative MDA-MB-231 cells assessed as increase in cleaved PARP level by western blot analysis; assay type: functional, cell-based; conditions: TDE = time-dependent effect
MDA-MB-231 [19] = assay: Induction of apoptosis in human triple-negative MDA-MB-231 cells assessed as viable cells after 12 hrs by Annexin V-FITC/propidium iodide staining-based flow cytometry (reference value: 93.1%); assay type: functional
MDA-MB-231 [20] = assay: Induction of apoptosis in human triple-negative MDA-MB-231 cells assessed as increase in DR5 level after 12 hrs by western blot analysis; assay type: functional, cell-based
MDA-MB-231 [21] = assay: Induction of apoptosis in human triple-negative MDA-MB-231 cells assessed as necrotic cells after 12 hrs by Annexin V-FITC/propidium iodide staining-based flow cytometry (reference value: 0.1%); assay type: functional
MDA-MB-231 [22] = assay: Cell cycle arrest in human triple-negative MDA-MB-231 cells assessed as accumulation at G0/G1 phase at 30.0 uM after 12 hrs by propidium iodide staining-based flow cytometry (reference value: 48.36%); assay type: functional
MDA-MB-231 [23] = assay: Cell cycle arrest in human triple-negative MDA-MB-231 cells assessed as accumulation at S phase at 30.0 uM after 12 hrs by propidium iodide staining-based flow cytometry (reference value: 31.23%); assay type: functional
[24] = Half life in mouse plasma; assay type: ADME, cell-free
In short: (§1)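 Compound stability incubated in human or mouse plasma; half-life determined, with known drugs as controls.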

[25] = Half life in human plasma; assay type: ADME, cell-free; in short: as §1
HEK293 [26] = assay: Cytotoxicity against HEK293 cells at <= 50 uM after 72 hrs by CellTiter-Glo assay; assay type: cell-based; conditions: human, hek293, 72 h
HepG2 [27] = assay: Cytotoxicity against human HepG2 cells at <= 50 uM after 72 hrs by CellTiter-Glo assay; assay type: cell-based; conditions: hepg2, 72 h
MDA-MB-231 [28] = assay: Antiproliferative activity against human triple-negative MDA-MB-231 cells at <= 50 uM after 72 hrs by CellTiter-Glo assay; assay type: functional, cell-based

| Compound | Activity (MCF7 [2]) | Activity (HEK293 [3]) | Activity (Homo sapiens [4]) | Activity (MDA-MB-231 [5]) | Activity (HepG2 [6]) | other results |
| --- | --- | --- | --- | --- | --- | --- |
| CC(C)c1ccc2c(c1)CC[C@H]1[C@](C)(CNS(=O)(=O)c3cc(Cl)cc(Cl)c3)CCC[C@]21C |  |  |  |  |  | Activity (MDA-MB-231 [1]): Active |
| CC(C)c1ccc2c(c1)CC[C@H]1[C@](C)(CNS(=O)(=O)c3c(Cl)cc(Cl)cc3Cl)CCC[C@]21C |  |  |  |  |  | Activity (MDA-MB-231 [1]): Active |
| Cc1csc(C(=O)NC[C@]2(C)CCC[C@]3(C)c4ccc(C(C)C)cc4CC[C@@H]23)c1 | inactive | Non-toxic | inactive | inactive | Non-toxic |  |
| CC(C)c1ccc2c(c1)CC[C@H]1[C@](C)(CNC(=O)c3ccc(C(F)(F)F)cc3)CCC[C@]21C | inactive | Non-toxic | inactive | inactive | Non-toxic |  |
| CC(C)c1ccc2c(c1)CC[C@H]1[C@](C)(CNS(=O)(=O)c3cccc(F)c3)CCC[C@]21C |  |  |  |  |  | Activity (MDA-MB-231 [1]): Active |
| CC(C)c1ccc2c(c1)CC[C@H]1[C@](C)(CNS(=O)(=O)c3ccc(C=O)cc3)CCC[C@]21C |  |  |  |  |  | Activity (MDA-MB-231 [7]): 3.4%; Activity (MDA-MB-231 [8]): 16.89%; Activity (MDA-MB-231 [9]): Active; Activity (MDA-MB-231 [10]): 6%; Activity (MDA-MB-231 [11]): Active; Activity (MDA-MB-231 [12]): Active; Activity (MDA-MB-231 [13]): Active; Activity (Homo sapiens [14]): Active; Activity (MCF7 [15]): inactive; Activity (MDA-MB-231 [16]): Active; Activity (MDA-MB-231 [17]): Active; Activity (MDA-MB-231 [18]): tde; Activity (MDA-MB-231 [19]): 90.4%; Activity (MDA-MB-231 [20]): Active; Activity (MDA-MB-231 [21]): 0.2%; Activity (MDA-MB-231 [22]): 63.41%; Activity (MDA-MB-231 [23]): 19.7% |
| COc1ccc(C(=O)NC[C@]2(C)CCC[C@]3(C)c4ccc(C(C)C)cc4CC[C@@H]23)cc1 | inactive | Non-toxic | inactive | inactive | Non-toxic |  |
| CC1CC(OC(=O)C(O)c2ccccc2)CC(C)(C)N1C (stereo unspecified) [EUCATROPINE] |  |  |  |  |  | half-life [24]: 1.8 h; half-life [25]: 0.42 h |
| CC(C)c1ccc2c(c1)CC[C@H]1[C@](C)(CNC(=O)c3cc4ccccc4o3)CCC[C@]21C | inactive | Non-toxic | inactive | inactive | Non-toxic |  |
| CC(C)c1ccc2c(c1)CC[C@H]1[C@](C)(CNC(=O)c3ccc(Cl)cc3Cl)CCC[C@]21C | inactive | Non-toxic | inactive | inactive | Non-toxic |  |
| CC(C)c1cc2c(c(O)c1O)[C@@]1(C(=O)O)CCCC(C)(C)[C@@H]1CC2 [CARNOSIC ACID] |  |  |  |  |  | Activity (HEK293 [26]): Non-toxic; Activity (HepG2 [27]): Non-toxic; Activity (MDA-MB-231 [28]): Active |
| CC(C)c1ccc2c(c1)CC[C@H]1[C@](C)(CNC(=O)CSc3ccccc3)CCC[C@]21C | inactive | Non-toxic | inactive | inactive | Non-toxic |  |
| CC(C)c1ccc2c(c1)CC[C@H]1[C@](C)(CNC(=O)c3ccc(C#N)cc3)CCC[C@]21C | inactive | Non-toxic | inactive | inactive | Non-toxic |  |
| CC(C)c1ccc2c(c1)CC[C@H]1[C@](C)(CNS(=O)(=O)c3cccc(Cl)c3Cl)CCC[C@]21C |  |  |  |  |  | Activity (MDA-MB-231 [1]): Active |
